Results published in ChEMBL document CHEMBL3779787, “Amorfrutin C Induces Apoptosis and Inhibits Proliferation in Colon Cancer Cells through Targeting Mitochondria” (J Nat Prod, 2016).
Activity calls are given as the source filed them. The rule behind the calls is not given here.

Columns and labels:
[1] = system: HT-29; assay: Induction of cell cycle arrest in human HT-29 cells assessed as accumulation at S phase at 10 uM by flow cytometry (reference value: 11%); type: functional
[2] = system: HT-29; assay: Increase in mitochondrial oxygen consumption in human HT-29 cells at 2 to 10 uM measured for 20 to 60 mins by time-resolved fluorescence assay; type: functional, cell-based
Outline: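 HT-29 at 80 000 cells/well in phenol red-free DMEM/F-12 with oxygen-sensitive lifetime probe, compound added, wells sealed with mineral oil. Time-resolved fluorescence at 37 °C, 90 s intervals for 150 min. Lifetime slope over 20–60 min expressed relative to untreated cells; means ± SEM, n = 8.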

[3] = system: HT-29; assay: Antiproliferative activity against human HT-29 cells assessed as cellular DNA content at 20 uM after 48 hrs by CyQUANT NF fluorescence assay in presence of N-acetylcysteine; type: functional, cell-based
Outline: (§1)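 HT-29 given concentration series of test compound with or without antioxidant (NAC 1 mM, GSH 2.5 mM, D3T 25 μM, α-tocopherol 50 μM, ascorbic acid 500 μM) for 48 h. Relative cell number from DNA-binding fluorescent dye; means ± SD, n = 4.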

[4] = system: HT-29; assay: Induction of apoptosis in human HT-29 cells at 30 uM after 24 hrs by annexin V-FLUOS/propidium iodide staining-based flow cytometry in presence of ascorbic acid; type: functional, cell-based
Outline: (§2)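 HT-29 cells co-incubated 24 h with 30 μM compound and antioxidant: glutathione 2.5 mM, α-tocopherol 50 μM, or ascorbic acid 500 μM. Phosphatidylserine externalization measured by annexin V-FLUOS/propidium iodide staining and flow cytometry. Means ± SEM, n = 3.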

[5] = system: HT-29; assay: Induction of apoptosis in human HT-29 cells assessed as mitochondrial membrane depolarization after 5 mins by JC-1 dye-based fluorescence assay; type: functional, cell-based; conditions: HT-29, 5 min
Outline: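 HT-29 (40 000 cells/well) treated with concentration series for 5 min at 37 °C, then JC-1 added for a further 10 min and washed. Red (560/590 nm) to green (485/520 nm) fluorescence ratio taken as ΔΨm; variable-slope fit for IC50; means ± SD, n = 4.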

[6] = system: HT-29; assay: Induction of ROS generation in human HT-29 cells at 30 uM by CM-H2DCFDA staining-based fluorescence assay in presence of alpha-tocopherol; type: functional, cell-based
Outline: (§3)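 HT-29 (15 000 cells/well) loaded with 50 μM CM-H2DCFDA in PBS for 30 min at 37 °C, washed, then 60 min in phenol red-free DMEM/F-12. 30 μM compound added alone or with NAC 1 mM, GSH 2.5 mM, D3T 25 μM, α-tocopherol 50 μM or ascorbic acid 500 μM. Fluorescence 485/530 nm read kinetically at 37 °C for 22 h; area under curve; means ± SEM, n = 7.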

[7] = system: MCF7; assay: Antiproliferative activity against human MCF7 cells assessed as cellular DNA content after 96 hrs by CyQUANT NF fluorescence assay; type: functional, cell-based; conditions: MCF7, 96 h
Outline: (§4)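 Cells seeded at 750 (HT-29), 250 (PC-3) or 900 (T84, MCF7) cells/well, treated next day with concentration series for 72 h (HT-29, PC-3) or 96 h (T84, MCF7). Relative cell number from cellular DNA content by fluorescent DNA-binding dye. Variable-slope fit; efficiency = maximal inhibition (100% − Bottom) vs untreated; IC50 relative to the compound's own maximal efficiency.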

[8] = Antiproliferative activity against human PC3 cells assessed as cellular DNA content after 72 hrs by CyQUANT NF fluorescence assay relative to control; type: functional, PC-3; outline: as §4
[9] = system: HT-29; assay: Antiproliferative activity against human HT-29 cells assessed as cellular DNA content at 20 uM after 48 hrs by CyQUANT NF fluorescence assay in presence of 3H-1,2-dithiole-3-thione; type: functional, cell-based; outline: as §1
[10] = system: T84; assay: Antiproliferative activity against human T84 cells assessed as cellular DNA content after 96 hrs by CyQUANT NF fluorescence assay; type: functional, cell-based; conditions: T84, 96 h; outline: as §4
[11] = system: HT-29; assay: Induction of apoptosis in human HT-29 cells assessed as phosphatidylserine externalization at 20 uM after 48 hrs by annexin V-FLUOS/propidium iodide staining-based flow cytometry (reference value: 8%); type: functional
[12] = system: HT-29; assay: Induction of ROS generation in human HT-29 cells at 30 uM by CM-H2DCFDA staining-based fluorescence assay in presence of N-acetylcysteine; type: functional, cell-based; outline: as §3
[13] = system: HT-29; assay: Induction of apoptosis in human HT-29 cells at 30 uM after 24 hrs by annexin V-FLUOS/propidium iodide staining-based flow cytometry in presence of alpha-tocopherol; type: functional, cell-based; outline: as §2
[14] = system: HT-29; assay: Downregulation of cyclin E2 expression in human HT-29 cells at 10 uM after 48 hrs by immunoblotting method; type: functional, cell-based
Outline: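 HT-29 exposed to 10 μM for 48 h; whole-cell lysates immunoblotted for the indicated proteins (total and cleaved PARP for the apoptosis line).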

[15] = system: HT-29; assay: Induction of apoptosis in human HT-29 cells assessed as increase in phosphatidylserine externalization at 10 uM after 48 hrs by flow cytometry in presence of alphaFas; type: functional, cell-based
Outline: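 HT-29 exposed 48 h to 10 μM compound, αFAS (10 ng/mL), TRAIL (30 ng/mL) or combinations. Phosphatidylserine externalization by annexin V flow cytometry. Expected combination effects from Bliss independence; means ± SEM, n = 4.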

[16] = system: HT-29; assay: Antiproliferative activity against human HT-29 cells assessed as cellular DNA content after 72 hrs by CyQUANT NF fluorescence assay in presence of cisplatin; type: functional, cell-based
Outline: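 HT-29 exposed 72 h to concentration series of mixtures at ratios 7:0 through 0:7 with the partner drug. Relative cell number from DNA-content fluorescence. IC70 = concentration giving 70% inhibition of total cells (means ± SD, n = 4); isobolograms by Loewe additivity, CI(M) = IC70(Mx)/IC70(x) + IC70(My)/IC70(y).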

[17] = system: HT-29; assay: Increase in extracellular acidification rate in human HT-29 cells at 10 uM measured for 20 to 150 mins by time-resolved fluorescence assay; type: functional
Outline: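 HT-29 seeded 80 000 cells/well, held overnight at 37 °C without CO2. Low-buffering medium (1 mM PBS pH 7.4, 20 mM glucose, salts) with pH-sensitive lifetime probe, unsealed wells. Time-resolved fluorescence at 37 °C for 200 min, lifetime converted to pH. Acidification rate (H+ change/min) taken over 20–150 min; means ± SEM, n = 8.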

[18] = system: HT-29; assay: Induction of apoptosis in human HT-29 cells assessed as DNA fragmentation by measuring cytoplasmic oligonucleosome level at 30 uM by ELISA; type: functional, cell-based
Outline: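 Cytosolic DNA by ELISA after 4 h treatment. BrdU method: cells (13 000/well) prelabelled with 10 μM BrdU for 2 days at 37 °C, unincorporated BrdU removed before treatment. Oligonucleosome method: 20 000 cells/well, 1 day at 37 °C. Cell-free background subtracted, normalized to vehicle; means ± SEM, n = 4.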

[19] = system: HT-29; assay: Induction of apoptosis in human HT-29 cells assessed as increase in caspase 9 activity at 30 uM after 2 hrs by luminescent assay relative to control; type: functional
Outline: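 HT-29 cells exposed to compound 2 h; effector/initiator caspase enzymatic activity measured by luminescent assays, normalized to control treatment; means ± SEM, n = 4.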

For `COc1c(CC=C(C)C)c(O)c(C(=O)O)c(CCc2ccccc2)c1CC=C(C)C`, the Activity [1] was 2%, the Activity [2] was “Active” and the Activity [3] was “Active”. For the same molecule, the Activity [4] was “Active”, the IC50 [5] was 0.6 µM and the Activity [6] was “inactive”. For the same molecule, the IC50 [7] was 14 µM, the Efficacy [8] was 95% and the Activity [9] was “Active”. For the same molecule, the IC50 [10] was 11 µM, the Activity [11] was 44% and the Activity [12] was “inactive”. The Activity [13] was “Active”, the Activity [14] was “Active” and the Activity [15] was “Active”. For the same molecule, the Activity [16] was “Active”, the Activity [17] was 2.9 ×10⁻⁹ /min and the Activity [18] was “Active”. For the same molecule, the “fold change (FC)” value [19] was 3.
